# E-selectin induc: induces E-selectin expression in human endothelial cells | P16581 | HUVEC E-selectin immunofluorescence imaging; normalized: neutral wells 0, TNF-alpha wells 100 | activation, % at 7.58 µM | 260,000 tested, 0.37% active | AID 686992;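 active means mean E-selectin-positive cell signal at least 10% of the positive control, reached in at least 60% of replicates, without over 20% cell loss; inconclusive means no rule given, readout overlaps actives, possibly toxicity-flagged; inactive means the rest, including those meeting only one limit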
#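 Test system: HUVEC | Signal: Immunofluorescence imaging | Read-out: Percent E-selectin-positive cells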
# DENV2 CPE: inhibitors of DENV2 cytopathic effect; DENV2-infected cells, cytopathic effect rescue, plate reader; CPE inhibition, % at 9.99 µM; 350,000 tested, 1.7% active; in the data active means CPE inhibition above about 20%, passing the limit was not always enough; inconclusive means no clear call, values can overlap the other calls; tested in BHK-21 cells;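 further: 0% = median of neutral control wells and 100% = median of positive control wells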
# SIRT5 block: inhibitors of human sirtuin-5 desuccinylase; Q9NXA8; Purified SirT5, succinyl-peptide AMC, trypsin-coupled fluorescence; inhibition, % at 15 µM; 330,000 tested, 1.1% active; AID 652115; in the data active means inhibition above about 15%; inconclusive means no clear call, values can overlap the other calls
# Target sequence (Q9NXA8 whole entry, looked up): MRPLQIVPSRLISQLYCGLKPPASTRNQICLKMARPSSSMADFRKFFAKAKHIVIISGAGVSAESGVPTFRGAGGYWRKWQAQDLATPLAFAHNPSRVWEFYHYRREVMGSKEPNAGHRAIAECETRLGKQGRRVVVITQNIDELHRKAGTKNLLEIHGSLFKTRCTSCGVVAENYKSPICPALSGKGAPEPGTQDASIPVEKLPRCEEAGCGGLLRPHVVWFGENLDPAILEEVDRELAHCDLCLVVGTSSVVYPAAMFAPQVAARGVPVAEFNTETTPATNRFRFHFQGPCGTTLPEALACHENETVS
# * = called active by the depositor; ? = inconclusive; . = no result given; ! = not confirmed by another sample. In the library only some 2.8% were active in any assay of this set; here they are far more common.
SMILES,E-selectin induc,DENV2 CPE,SIRT5 block
CCCCN1C[C@H](Cc2ccccc2)[C@@H](CC(=O)Nc2ccccc2)C1=O,.,56*,.
COc1cccc(C#Cc2ccc3c(c2)O[C@@H](CN(C)C(=O)c2ccccn2)[C@@H](C)CN([C@H](C)CO)S3(=O)=O)c1,-2,?,16*!
COc1cccc(S(=O)(=O)N(C)C[C@@H]2Oc3ncc(C#Cc4ccc(C(F)(F)F)cc4)cc3C(=O)N([C@H](C)CO)C[C@@H]2C)c1,0,-2,2
COc1ccc(S(=O)(=O)N(C)C[C@H]2OCCCC[C@@H](C)Oc3ccc(NC(=O)Nc4ccc(F)cc4)cc3C(=O)N([C@@H](C)CO)C[C@@H]2C)cc1,0,-3,16*
C/C(=N\NC(=O)c1ccc(N)cc1)C1CC1,0,1,1
Cc1noc(C)c1NC(=O)N(C)C[C@H]1Oc2c(cccc2N(C)C)C(=O)N([C@@H](C)CO)C[C@@H]1C,0,25*,7
CCS(=O)(=O)N1CC2(C1)[C@@H](c1ccccc1)[C@H](CO)N2Cc1ccc(F)cc1,0,35*,16*
C[C@@H]1CCCCO[C@@H](CN(C)C(=O)Nc2cccc3ccccc23)[C@@H](C)CN([C@@H](C)CO)C(=O)c2cc(NC(=O)Nc3ccc(C(F)(F)F)cc3)ccc2O1,1,26*,1
C[C@H](CO)N1C[C@H](C)[C@@H](CN(C)CC2CCCCC2)Oc2ccc(NC(=O)CCN3CCOCC3)cc2CC1=O,0,3,-1
COc1ccc(OC)c(NC(=O)c2ccc(Cl)cc2)c1,.,-3,0
O=C(C[C@H]1CC[C@@H](NC(=O)C2CCOCC2)[C@@H](CO)O1)Nc1ccccc1,-1,11,-3
O=C(Nc1ccc2c(c1)[C@H]1C[C@@H](CC(=O)N3CCc4ccccc4C3)O[C@@H](CO)[C@H]1O2)Nc1ccccc1F,0,-5,1
C[C@H](CO)N1C[C@H](C)[C@H](CN(C)S(=O)(=O)c2cccs2)Oc2c(NC(=O)CCCCCC(=O)Nc3ccccc3N)cccc2C1=O,0,22*,9
NC(=O)N/N=C/c1ccc(N2CCOCC2)s1,1,8,4
CCNC(=O)C[C@H]1CC[C@H](NS(=O)(=O)c2ccc(F)cc2)[C@@H](CO)O1,0,0,1
COC(=O)/C=C1\N/C(=N\c2nc(C)cc(C)n2)N(c2ccccc2)C1=O,1,-3,0
N#CCC(=O)N1CCN(C(c2ccccc2)c2ccccc2)CC1,.,-2,-3
O=C(CCCN1C(=O)/C(=C\c2cccs2)SC1=S)Nc1cccc(C(=O)O)c1,.,3,.
COc1ccc(NC(=O)N(C)C[C@H]2Oc3ccc(NS(=O)(=O)c4c(C)noc4C)cc3C(=O)N([C@H](C)CO)C[C@H]2C)cc1,-3,10,5
C[C@@H]1CN([C@H](C)CO)C(=O)c2cc(NC(=O)Cc3cn(C)c4ccccc34)ccc2O[C@H]1CN(C)S(=O)(=O)c1ccc(F)cc1,0,58*!,-2
O=C1CCC(C(=O)N2CCCCCC2)CN1Cc1cccc(C(F)(F)F)c1 (stereo unspecified),2,0,18*
CC(C)C#Cc1cnc2c(c1)C(=O)N([C@H](C)CO)C[C@@H](C)[C@H](CN(C)S(=O)(=O)c1cn(C)cn1)O2,0,-11,7
CCOc1cc(C(=O)N(C)CC(=O)Nc2cccc3ccccc23)ccc1OC,.,42*,-3
C[C@@H]1CN([C@@H](C)CO)C(=O)c2cc(N(C)C)ccc2O[C@H]1CN(C)C(=O)Nc1cccc2ccccc12,-8,0,-5
CCC(=O)N[C@H]1C=C[C@H](CC(=O)NCC2CC2)O[C@@H]1CO,0,2,-3
SMILES,E-selectin induc,DENV2 CPE,SIRT5 block
CO[C@H]1CN(C)C(=O)c2ccc(NC(C)=O)cc2OC[C@@H](C)N(Cc2cc(F)ccc2F)C[C@H]1C,0,0,4
O=[N+]([O-])c1ccc2c(c1)CCO[C@@]21O[C@H](CCO)C[C@H](O)[C@H]1O,.,3,-5
CN1C(=O)c2cc(NC(=O)c3ccc(F)c(F)c3)ccc2OC[C@@H]2O[C@H](CC(=O)O)CC[C@@H]21,0,5,.
CO[C@H](CN(C)S(=O)(=O)c1cccc(Cl)c1)[C@@H](C)CN([C@H](C)CO)S(=O)(=O)c1cccc(Cl)c1,0,3,4
N#C[C@@H]1[C@@H](c2ccc(/C=C/c3ccccc3)cc2)[C@@H](CO)N1C(=O)C1CCCC1,1,26*,7
C[C@@H]1CN([C@H](C)CO)S(=O)(=O)c2ccc(C#Cc3cccc(F)c3)cc2O[C@@H]1CN(C)CC1CC1,-1,-3,15*
COCc1cn(CC[C@H]2CC[C@H](NC(=O)Nc3ccc(Cl)cc3)[C@H](CO)O2)nn1,0,4,-9
C[C@H](O)C#Cc1ccc2c(c1)O[C@@H](CN(C)Cc1ccncc1)[C@H](C)CN([C@@H](C)CO)S2(=O)=O,1,-2,1
O=S(=O)(c1ccccc1)N1CC[C@H]2[C@H](CO)Nc3ccc(C#Cc4cccc(F)c4)cc3[C@H]21,0,30*,-2
COc1ccccc1CN(C)C[C@@H]1OCc2ccccc2-c2c(n(C)c3ccccc23)C(=O)N([C@@H](C)CO)C[C@H]1C,5,-3,.
CN(C)CC(=O)Nc1ccc2c(c1)[C@H]1C[C@@H](CC(=O)NCc3ccccc3)O[C@H](CO)[C@H]1O2,-1,21*,9
Cc1noc(C)c1S(=O)(=O)Nc1ccc2c(c1)CC(=O)N([C@@H](C)CO)C[C@H](C)[C@H](CN(C)C(=O)NC1CCCCC1)O2,4,4,2
CN(CC(=O)Nc1ccc(F)cc1)C(=O)COC(=O)c1nc(Cl)ccc1Cl,0,73*,1
COc1ccc(NS(=O)(=O)c2cccc(Cl)c2)cc1S(=O)(=O)N1CCCCC1,.,-4,0
COc1ccc(CN2CC3(CCN(C(=O)C4CCOCC4)CC3)c3c(n(C)c4cc(OC)ccc34)[C@@H]2CO)cc1,0,10,0
COc1ccc2c3c(n(C)c2c1)[C@H](CO)N(C(=O)NC(C)C)CC31CCN(CC2CCCC2)CC1,0,40*,1
COC(=O)CCCC1=CC2=CC(=O)C(C)(OC(=O)c3cccs3)C(=O)C2=CN1CCc1ccccn1 (stereo unspecified),0,24*,3
CC(C)CC#Cc1ccc([C@H]2[C@@H](CO)N3CCCCN(C(=O)c4ccc5c(c4)OCO5)C[C@@H]23)cc1,0,24*,7
OC(COC(c1ccc(Cl)cc1)c1ccc(Cl)cc1)CN1CCN(c2ccccn2)CC1 (stereo unspecified),.,45*,-3
O=C(C[C@@H]1CC[C@@H]2[C@H](COC[C@@H](O)CN2C(=O)Nc2cccc(Cl)c2)O1)NCC1CCCCC1,0,10,1
Cc1cc(C)nc(N2CCC(C(=O)NCCc3ccc(Cl)cc3)CC2)n1,0,0,15*
C[C@@H]1CN([C@H](C)CO)C(=O)c2cc(NC(=O)Cc3ccccc3)ccc2O[C@@H](C)CCCCO[C@H]1CN(C)Cc1ccc(C(F)(F)F)cc1,0,-23,.
COc1ccc(S(=O)(=O)Nc2ccc3c(c2)C(=O)N([C@H](C)CO)C[C@H](C)[C@H](CN(C)S(=O)(=O)c2ccc(F)cc2)OCCCC[C@@H](C)O3)cc1,0,-5,9
CO[C@@H]1CN(C)C(=O)c2cc(NC(=O)c3cc(C)on3)ccc2OC[C@H](C)NC[C@@H]1C,0,4,-5
CO[C@H]1CN(C)C(=O)c2ccc(NC(C)=O)cc2OC[C@H](C)N(C(=O)C2CC2)C[C@@H]1C,0,2,3

# Assay outcomes deposited in PubChem by Broad Institute.
